# Measurements of several laboratories.
# Target: Serine/threonine-protein kinase N2 (PKN2, Homo sapiens, UniProt Q16513)
Compound,assay,conditions,remaining binding
O=C(c1ccc(Nc2ncc(Cl)c(-c3ccc(Cl)s3)n2)cc1)N1CCC(N2CCCC2)CC1,"binding, competition with immobilised ligand",1 µM,56%
Cn1nc(C(=O)NCc2ccc(C(=O)O)cc2)cc1-c1ccc2[nH]ccc2c1,"cell-free assay, competition with immobilised ligand",0.1 µM,100%
Cc1cnc(Nc2ccc(C(=O)N3CCC(N4CCCC4)CC3)cc2)nc1-c1cc2ccccc2s1,"binding, competition with immobilised ligand",1 µM,21%
CN(C)C(=O)Cn1cc(-c2nc(C3(c4ccc(-c5cnc(N)nc5)cc4)CC3)no2)cn1,"cell-free assay, competition with immobilised ligand",1 µM,77%
C[C@@H]1CCN(c2nccc(-c3cnn4ncccc34)n2)C1,binding,1 µM,71%
COc1cnc(Nc2cccc(S(N)(=O)=O)c2)nc1N1CCN(c2ccccc2)CC1,"binding, competition with immobilised ligand",1 µM,100%
Cc1c(NC(=O)c2cc(C(N)=O)nc3cc(F)ccc23)c(C(F)(F)F)nn1Cc1ccc(C#N)cc1,"cell-free assay, competition with immobilised ligand",1 µM,81%
O=C(Nc1c[nH]nc1C(=O)NC1CCNCC1)c1cc(F)cc(F)c1,"binding, competition with immobilised ligand",1 µM,100%
C=CC(=O)N1CCC(C(=O)NCC(=O)N2CCN(c3nc(-c4cnc(N)nc4C(F)F)nc(N4CCOCC4)n3)CC2)CC1,"binding, competition with immobilised ligand",1 µM,84%
Cc1cnn2ncc(-c3ccnc(N(C)C)n3)c2c1,binding,1 µM,94%
COc1cccc(CNC(=O)c2nc3scc(COCc4ccc(C(=O)O)cc4)c3c(=O)[nH]2)c1,"cell-free assay, competition with immobilised ligand",1 µM,98%
CN(CCCC(F)(F)F)c1nccc(-c2cnn3ncccc23)n1,binding,1 µM,74%
O=C(c1ccc(Nc2ncc(Cl)c(-c3cc4ccccc4s3)n2)cc1)N1CCC(N2CCCC2)CC1,"binding, competition with immobilised ligand",1 µM,11%
C[C@@H](c1ccc(-n2cnc3c(N)ncnc32)cc1)N1CCc2nn(C)c(Cc3ccccc3)c2C1=O,"binding, competition with immobilised ligand",0.1 µM,84%
CC1CCCN1c1nccc(-c2cnn3ncccc23)n1 (stereo not shown),binding,1 µM,89%
C[C@@H]1CN(c2cc(-c3nn(C)c4ccc(OC5(C)CC5)cc34)ncn2)C[C@H](C)O1,"cell-free assay, competition with immobilised ligand",1 µM,100%
F[C@@H]1CCN(c2nccc(-c3cnn4ncccc34)n2)C1,binding,1 µM,100%
COc1ncc2cc3ccccc3nc2c1C#N,"cell-free assay, competition with immobilised ligand",5 µM,80%
CN([C@@H]1CCc2c(CC(=O)O)c3cc(S(C)(=O)=O)ccc3n2C1)S(=O)(=O)c1ccc(F)cc1,"cell-free assay, competition with immobilised ligand",1 µM,100%
CN(C)c1nccc(-c2cnn3ncccc23)n1,binding,1 µM,100%
C[C@H](c1ccc(F)cc1)N(Cc1cccc(C(=O)O)c1)C(=O)c1cnc2ccccc2c1,"cell-free assay, competition with immobilised ligand",1 µM,86%
N[C@H]1CCN(c2nccc(-c3cnn4ncccc34)n2)C1,binding,1 µM,71%
